Measured values taken from ChEMBL document CHEMBL4813972, “A grafted peptidomimetic for EGFR heterodimerization inhibition: Implications in NSCLC models” (Eur J Med Chem, 2021).
The source made the active and inactive calls. The rule behind the calls is not given here.

Experiments:
[1] = biological target: Receptor tyrosine-protein kinase erbB-2 (Homo sapiens) (UniProt P04626); experiment: Inhibition of HER2 ECD in human A549 cells assessed as reduction in HER2 intracellular kinase domain phosphorylation at 1 uM incubated for 40 hrs by Western blot analysis; format: cell-based
Receptor tyrosine-protein kinase erbB-2 (Homo sapiens), sequence (P04626 whole entry, the tested form may be a part): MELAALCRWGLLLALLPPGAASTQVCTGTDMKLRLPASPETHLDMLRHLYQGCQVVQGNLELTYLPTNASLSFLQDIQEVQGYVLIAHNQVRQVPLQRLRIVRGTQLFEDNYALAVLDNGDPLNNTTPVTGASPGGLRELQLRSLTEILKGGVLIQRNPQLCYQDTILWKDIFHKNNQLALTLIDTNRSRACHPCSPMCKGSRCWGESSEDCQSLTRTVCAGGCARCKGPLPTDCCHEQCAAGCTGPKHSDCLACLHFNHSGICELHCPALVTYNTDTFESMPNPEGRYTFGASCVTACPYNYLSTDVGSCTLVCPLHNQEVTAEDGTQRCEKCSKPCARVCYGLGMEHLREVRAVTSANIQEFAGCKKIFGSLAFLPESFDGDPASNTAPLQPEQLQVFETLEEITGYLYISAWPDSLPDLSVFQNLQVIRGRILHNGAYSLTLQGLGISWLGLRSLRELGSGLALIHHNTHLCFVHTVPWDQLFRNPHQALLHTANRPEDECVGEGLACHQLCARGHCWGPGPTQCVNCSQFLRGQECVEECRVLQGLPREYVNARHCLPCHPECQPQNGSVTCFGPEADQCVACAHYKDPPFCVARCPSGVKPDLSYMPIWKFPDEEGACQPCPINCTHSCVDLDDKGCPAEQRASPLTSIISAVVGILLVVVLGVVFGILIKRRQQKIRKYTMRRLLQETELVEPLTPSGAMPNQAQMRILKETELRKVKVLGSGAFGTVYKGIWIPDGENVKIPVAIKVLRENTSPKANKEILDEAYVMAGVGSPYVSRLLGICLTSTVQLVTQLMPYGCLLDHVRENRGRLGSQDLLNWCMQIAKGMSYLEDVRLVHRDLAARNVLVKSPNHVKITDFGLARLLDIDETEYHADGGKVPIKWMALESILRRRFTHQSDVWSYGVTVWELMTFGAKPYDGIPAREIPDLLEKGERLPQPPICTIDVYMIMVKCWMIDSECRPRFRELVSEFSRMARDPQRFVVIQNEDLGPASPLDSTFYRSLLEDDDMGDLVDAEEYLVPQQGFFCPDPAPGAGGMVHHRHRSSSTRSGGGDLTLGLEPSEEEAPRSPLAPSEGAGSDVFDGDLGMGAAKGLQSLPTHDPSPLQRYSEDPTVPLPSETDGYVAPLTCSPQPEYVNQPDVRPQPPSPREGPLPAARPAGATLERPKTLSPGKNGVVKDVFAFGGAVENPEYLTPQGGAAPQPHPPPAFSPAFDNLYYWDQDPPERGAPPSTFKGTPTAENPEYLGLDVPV

[2] = Toxicity in Foxn1nu/Foxn1+ mouse xenografted with human A549 cells harbouring KRAS mutant/wild type EGFR assessed as eosinophilic cytoplasm in lung at 6 mg/kg, iv administered twice a week for 5 weeks; conditions: in vivo, 840 h
MCF7 = experiment: Antiproliferative activity against human MCF7 cells with silenced HER2 assessed as cell growth inhibition incubated for 72 hrs by cell titer glo assay; format: functional, cell-based; conditions: MCF7, 72 h
Method in brief: (§1)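 Cells seeded at 1×10^4 per well, left overnight at 37 °C/5% CO2, then exposed to a concentration series of peptide (up to 200, down to 0.01 μM) for 72 h. 1% SDS and 1% DMSO served as controls. Cells were PBS-washed, CellTiter-Glo added and luminescence read. IC50 taken from three independent experiments per cell line.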

[3] = Toxicity in BALB/c mouse assessed as Ki-67 expression in CD4+CD8+ at 6 mg/kg, iv administered on day 0 and 10 and spleenocytes collected on day 13 and incubated for 48 hrs by flow cytometry analysis; format: organism-based; conditions: in vivo, 360 h, time 15 day
Method in brief: (§2)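 Female BALB/c mice given 6 mg/kg peptide in PBS i.v. (or PBS) on days 0 and 10, 12 mice in total. Splenocytes harvested day 13, RBC-lysed, and ≥2×10^6 cultured 48 h in RPMI/10% FBS with control media or peptide. Cells then stained for viability, CD3/CD4/CD8a and intracellular Ki67, and analyzed by flow cytometry.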

[4] = Thermal stability of compound at 15 uM incubated at 25 to 75 degC in presence of DTT by circular dichroism spectrometry; format: physicochemical
[5] = biological target: T1, ErbB-2/ErbB-3 heterodimer (Homo sapiens) (UniProt P04626+P21860); experiment: Inhibition of HER2/HER3 dimerization in human Calu-3 cells incubated for 48 hrs by proximity ligation assay; format: cell-based
Method in brief: (§3)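 A549 or Calu-3 cells (~1×10^4/well) on chamber slides, treated 48 h with 0.5 or 1 μM peptide. Controls: no compound, and one primary antibody omitted. Cells fixed in cold methanol, primary antibodies (EGFR, HER2, HER3) applied overnight at 4 °C, then PLA probes. Red fluorescence imaged at 40x and quantified over 3–6 fields.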

A549 [6] = experiment: Effect on HER2 expression in human A549 cells at 1 uM incubated for 40 hrs by Western blot analysis; format: functional, cell-based
[7] = Thermal stability of compound at 15 uM incubated at 25 to 75 degC by MALDI-TOF analysis; format: physicochemical
Method in brief: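 Peptide at 15 μM in acetonitrile heated from 25 to 75 °C. Mass checked at 25, 50 and 70 °C and at the end of the run.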

A549 [8] = experiment: Antiproliferative activity against human A549 cells overexpressing HER2 assessed as cell growth inhibition incubated for 72 hrs by cell titer glo assay; format: functional, cell-based; conditions: A549, 72 h; method in brief: as §1
Mus musculus [9] = experiment: In vivo inhibition of HER2 in human Calu-3 cells xenografted in Foxn1nu/Foxn1+ mouse assessed as reduction in HER2 phosphorylation at 8 mg/kg, IT(Intratumoral) administered thrice a week for 28 days and measured on day 28 by Western blot analysis; format: functional, organism-based; conditions: time 28.0 day
Method in brief: (§4)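 Tumors taken from the Calu-3 intratumoral study (8 mg/kg three times weekly, 28 days). Two tumors frozen at −80 °C, homogenized and immunoblotted for p-HER2. Others fixed, paraffin-embedded and sectioned at 5 μm. Sections underwent citrate pH 6.0 antigen retrieval, H2O2 block and BSA/NGS/Triton block, EGFR/HER2 primaries overnight at 4 °C, then PLA probes; imaged at 10X/40X.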

A549 [10] = experiment: Antitumor activity in Red-Fluc transfected human A549 cells harbouring KRAS mutant/wild type EGFR xenografted in Foxn1nu/Foxn1+ mouse assessed as reduction in tumor growth by measuring relative luminescence intensity at 6 mg/kg, iv treated twice a week measured after 2 weeks relative to vehicle; format: functional, organism-based
[11] = biological target: T1, ErbB-2/ErbB-3 heterodimer (Homo sapiens); experiment: Inhibition of HER2/HER3 dimerization in human A549 cells incubated for 48 hrs by proximity ligation assay; format: cell-based; conditions: dose 0.5-1 µM; method in brief: as §3
[12] = Toxicity in BALB/c mouse assessed as Ki-67 expression in CD8+ at 6 mg/kg, iv administered on day 0 and 10 and spleenocytes collected on day 13 and incubated for 48 hrs by flow cytometry analysis; format: organism-based; conditions: in vivo, 360 h, time 15 day; method in brief: as §2
MCF-10A = experiment: Cytotoxicity against human MCF-10A cells assessed as cell growth inhibition incubated for 72 hrs by cell titer glo assay; format: cell-based; method in brief: as §1
Calu-3 [13] = experiment: Antiproliferative activity against human Calu-3 cells overexpressing HER2 assessed as cell growth inhibition incubated for 72 hrs by cell titer glo assay; format: functional, cell-based; conditions: Calu-3, 72 h
Mus musculus [14] = experiment: In vivo inhibition of HER2/EGFR dimerization in human Calu-3 cells xenografted in Foxn1nu/Foxn1+ mouse at 8 mg/kg, IT(Intratumoral) administered thrice a week for 28 days and measured on day 28 by proximity ligation assay; format: functional, organism-based; conditions: time 28.0 day; method in brief: as §4
Calu-3 [15] = experiment: Antitumor activity in human Calu-3 cells xenografted in Foxn1nu/Foxn1+ mouse assessed as reduction in tumor growth at 8 mg/kg, IT(Intratumoral) administered thrice a week for 21 days and measured on day 21 relative to control; format: functional, organism-based; conditions: time 21.0 day
[16] = Toxicity in Foxn1nu/Foxn1+ mouse xenografted with human A549 cells harbouring KRAS mutant/wild type EGFR assessed as hyper-chromatic nuclei in lung at 6 mg/kg, iv administered twice a week for 5 weeks; conditions: in vivo, 840 h
[17] = biological target: Receptor tyrosine-protein kinase erbB-2 (Homo sapiens) (UniProt P04626); experiment: Inhibition of HER2 ECD in human A549 cells assessed as reduction in Akt phosphorylation at 1 uM incubated for 40 hrs by Western blot analysis; format: cell-based
[18] = Toxicity in BALB/c mouse assessed as Ki-67 expression in CD4+ at 6 mg/kg, iv administered on day 0 and 10 and spleenocytes collected on day 13 and incubated for 48 hrs by flow cytometry analysis; format: organism-based; conditions: in vivo, 360 h, time 15 day; method in brief: as §2
[19] = biological target: T2, Epidermal growth factor receptor and ErbB2 (HER1 and HER2) (Homo sapiens) (UniProt P04626+P00533); experiment: Inhibition of HER2/EGFR dimerization in human Calu-3 cells incubated for 48 hrs by proximity ligation assay; format: cell-based; conditions: dose 0.5-1 µM; method in brief: as §3
BT-474 = experiment: Antiproliferative activity against human BT-474 cells overexpressing HER2 assessed as cell growth inhibition incubated for 72 hrs by cell titer glo assay; format: functional, cell-based; conditions: BT-474, 72 h
[20] = Toxicity in Foxn1nu/Foxn1+ mouse xenografted with human Calu-3 cells assessed as clinical observation at 8 mg/kg, IT(Intratumoral) administered thrice a week for 28 days and measured on day 28; format: organism-based; conditions: in vivo, other, 672 h, time 28 day
[21] = Toxicity in BALB/c mouse assessed as Ki-67 expression in spleenocytes at 6 mg/kg, iv administered on day 0 and 10 and spleenocytes collected on day 13 and incubated for 48 hrs by flow cytometry analysis; format: organism-based; conditions: in vivo, 360 h, time 15 day; method in brief: as §2
[22] = biological target: T2, Epidermal growth factor receptor and ErbB2 (HER1 and HER2) (Homo sapiens); experiment: Inhibition of HER2/EGFR dimerization in human A549 cells incubated for 48 hrs by proximity ligation assay; format: cell-based; conditions: dose 0.5-1 µM; method in brief: as §3
[23] = biological target: Receptor tyrosine-protein kinase erbB-2 (Homo sapiens) (UniProt P04626); experiment: Binding affinity to HER2 domain IV (unknown origin) by SPR analysis

CC[C@H](C)[C@H]1C(=O)NC(=O)[C@H](CCCNC(=N)N)NC(=O)C[C@@H](c2cccc3ccccc23)NC(=O)N[C@H]2CSSC[C@H](NC(=O)C[C@@H](c3cccc4ccccc34)NC(=O)[C@H](CCCNC(=N)N)NC(=O)[C@@H]3CCCN3C(=O)[C@@H]3CCCN13)C(=O)N[C@@H](Cc1ccccc1)C(=O)N1CCC[C@H]1C(=O)N[C@@H](CC(=O)O)C(=O)NC(=O)[C@H](CC(=O)O)NC(=O)[C@H](Cc1ccccc1)NC2=O
inhibition [1]: Active
Activity [2]: Non-Toxic
IC50 (MCF7): > 20000 nM
Activity [3]: Non-Toxic
Stabilty [4]: Stable
inhibition [5]: Dose-Dependent Effect
Activity (A549 [6]): inactive
Stabilty [7]: Stable
IC50 (A549 [8]): 369 nM
inhibition (Mus musculus [9]): Active
Activity (A549 [10]): Active
inhibition [11]: Dose-Dependent Effect
Activity [12]: Non-Toxic
IC50 (MCF-10A): > 40000 nM
IC50 (Calu-3 [13]): 73 nM
inhibition (Mus musculus [14]): Active
Activity (Calu-3 [15]): Active
Activity [16]: Non-Toxic
inhibition [17]: Active
Activity [18]: Non-Toxic
inhibition [19]: Dose-Dependent Effect
IC50 (BT-474): 280 nM
Activity [20]: Non-Toxic
Activity [21]: Non-Toxic
inhibition [22]: Dose-Dependent Effect
Activity [23]: Dose-Dependent Effect
